Bioassay records from PubChem BioAssay.
Most compounds without a hit are left out; they make up all but 1.6% or so of the library.
DNA FID counter: fluorescent intercalator displacement, NS3 helicase counter-screen; 290,000 compounds, 0.17% hits; inhibition, % at 7.9 µM; DNA fluorescent intercalator displacement, fluorescence; AID 1845; in the data active = inhibition above about 37%;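 note: 0% = vehicle and 100% = reference compound; higher means more ethidium bromide displaced from hairpin DNA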
Apaf1 inhib: blocks human Apaf-1 apoptosome activity | O14727 | reconstituted apoptosome caspase-3 activity, DEVD-Rh110 fluorescence | inhibition, % at 20 µM | 330,000 compounds, 0.71% hits | AID 489030; active = inhibition of at least 40% at 20 µM;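 note: plate controls were DMSO wells for no effect and DEVD-CHO caspase inhibitor wells for full effect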
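System: reconstituted apoptosome with Apaf-1, cytochrome c, caspase-9, procaspase-3, dATP; Signal: Rh110 fluorescence intensity; Schedule: 30 min compound preincubation, 50 min activation, room temperature; Reagent: cytochrome c trigger plus (Z-DEVD)2-Rh110 caspase-3 substrate.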
RAD52 inh: RAD52 (human) annealing inhibition; 360,000 compounds, 0.46% hits; recombinant RAD52 DNA annealing, FRET fluorescence; AID 651710; P43351; inhibition, % at 18.7 µM;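 active = every replicate showing at least 50% inhibition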
UBC13 polyUb: blocks human UBC13 polyubiquitin chain formation; P61088; TR-FRET; inhibition, % at 20 µM; 330,000 compounds, 0.47% hits; in the data active = inhibition above about 45%, passing the limit was not always enough
RAD54 branch: RAD54 (human) branch migration inhibition; RAD54 Holliday junction branch migration, FAM/BHQ fluorescence; inhibition, % at 10.4 µM; 360,000 compounds, 0.14% hits;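 active = mean normalized replicate activity at least 40 and at least half of replicates scoring 40 or more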;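 note: 0% = median of neutral control wells and 100% = median of positive control wells; inhibitors cause a drop in the FAM fluorescence signal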
Target sequence (Q92698 whole entry, looked up): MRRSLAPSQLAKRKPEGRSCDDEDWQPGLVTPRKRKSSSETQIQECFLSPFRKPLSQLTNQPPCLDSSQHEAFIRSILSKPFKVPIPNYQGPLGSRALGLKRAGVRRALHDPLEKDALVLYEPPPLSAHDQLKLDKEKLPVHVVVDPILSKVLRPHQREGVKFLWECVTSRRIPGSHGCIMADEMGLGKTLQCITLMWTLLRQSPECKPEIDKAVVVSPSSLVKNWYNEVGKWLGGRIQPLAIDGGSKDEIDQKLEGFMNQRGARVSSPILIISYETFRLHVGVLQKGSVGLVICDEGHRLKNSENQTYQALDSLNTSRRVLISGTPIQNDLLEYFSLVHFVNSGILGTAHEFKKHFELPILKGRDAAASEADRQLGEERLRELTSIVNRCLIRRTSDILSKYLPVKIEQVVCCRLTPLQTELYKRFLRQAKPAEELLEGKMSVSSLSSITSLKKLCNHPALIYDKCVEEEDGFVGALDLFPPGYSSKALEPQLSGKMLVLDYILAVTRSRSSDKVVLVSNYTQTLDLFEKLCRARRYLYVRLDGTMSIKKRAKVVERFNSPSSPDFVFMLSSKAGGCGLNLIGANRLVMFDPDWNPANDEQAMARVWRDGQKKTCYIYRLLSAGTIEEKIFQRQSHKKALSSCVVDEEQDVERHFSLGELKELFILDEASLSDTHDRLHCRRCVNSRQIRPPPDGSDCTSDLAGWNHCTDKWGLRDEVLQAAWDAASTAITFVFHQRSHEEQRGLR
Neddylation inh: blocks human cullin neddylation | TR-FRET cullin neddylation, biochemical | calls only at 25 µM | 360,000 compounds, 0.58% hits; in the data active = inhibition above about 36%
Neddyl conf: confirmation of human cullin neddylation inhibitors; shares compounds with Neddylation inh; TR-FRET cullin neddylation biochemical assay; calls only at 25 µM; 1,800 compounds, 13% hits; AID 652217; in the data active = inhibition above about 40%;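 note: neddylation substrate is the cullin 1 ring ligase complex with SKP2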
* marks the source's active call; other numbers are inactive results; i = inactive; · = no result given; + = active, no number.

SMILES	DNA FID counter	Apaf1 inhib	RAD52 inh	UBC13 polyUb	RAD54 branch	Neddylation inh	Neddyl conf
COc1cccc(/C=C/C(=O)OCC(=O)Nc2ccc(Cl)c(S(=O)(=O)N(C)C)c2)c1OC	-18.1	9.4	-20.7	-7.2	·	+	i
Cc1cc(=O)oc2c(C)c(OC3CCCCC3=O)ccc12 (stereo not drawn)	-11.7	0.1	-3.6	11.3	·	+	+
C=CCNC1=C(Cl)C(=O)c2ccccc2C1=O	7.8	39.7	·	-305.3	-6.7	i	·
CCCNC(=O)C[C@H]1C[C@@H]2c3cc(NS(=O)(=O)c4ccc(F)cc4)ccc3O[C@@H]2[C@@H](CO)O1	·	·	-7.5	·	6.1	·	·
O=C(C[C@H]1CC[C@H](NC(=O)CC2CC2)[C@H](CO)O1)NCc1ccccc1	·	·	4.5	·	·	·	·
Cc1ccc(-c2c(C#N)c(N)nc3c2CCCC3)o1	-15.5	3.1	-16.6	17.8	·	+	i
CC(C)(C)c1ccc(/C=C2\CCn3c2nc2cc(C(=O)O)ccc2c3=O)cc1	-10.8	7.4	-7.3	-44.6	-0.5	+	+
O=C(c1cnn2c(C(F)F)cc(-c3ccccc3)nc12)N1CCOCC1	3.4	2.0	·	-2.2	-4.7	+	i
C=CCN(CC=C)c1cnn(-c2nc3ccccc3[nH]2)c(=O)c1Cl	-8.1	-14.1	-13.5	10.2	7.9	i	·
CN1C(=O)c2cc(NC(=O)c3ccccc3)ccc2OC[C@H]2O[C@H](CC(=O)NCC3CC3)CC[C@H]21	·	·	-2.1	·	4.4	·	·
COc1ccc(C(CC(=O)N2CCN(c3ccccc3)CC2)c2c(OC)cc(OC)c3ccc(=O)oc23)cc1 (stereo not drawn)	·	24.2	-188.5	1.4	6.0	+	i
O=C1NC(c2cccs2)Nc2sc3c(c21)CCCC3 (stereo not drawn)	2.1	10.0	·	-11.2	0.8	+	i
CCNC(=O)[C@H]1[C@H](CO)[C@H]2Cn3c(ccc(/C=C/c4ccccc4)c3=O)[C@H]2N1C(C)=O	·	·	-2.3	·	7.5	·	·
COc1cc(OC)cc(C(=O)N2CCN(c3ccc(N4CCOCC4)nn3)CC2)c1	·	-2.4	-6.8	10.6	-4.8	+	·
COc1ccc(NC(=O)N(C)C[C@@H]2Oc3cc(-c4ccc(C)cc4)ccc3S(=O)(=O)N([C@H](C)CO)C[C@H]2C)cc1	·	·	32.4	·	-0.5	·	·
CCC(=O)Oc1ccc(C(=O)Nc2ccc3c(c2)C(=O)N(C2CCCCC2)C3=O)cc1	-2.1	20.8	·	11.3	1.7	+	i
COc1cccc(Nc2nc3ccccc3nc2NS(=O)(=O)c2ccc(NC(C)=O)cc2)c1	-37.1	-2.8	·	0.5	-6.4	+	·
CO[C@H]1CN(C)C(=O)c2cc(NC(=O)Nc3ccc(Cl)c(Cl)c3)ccc2OC[C@@H](C)NC[C@H]1C	·	·	51.8*	·	30.8	·	·
CC(NC(=O)C1=CC=CN2CCS(=O)(=O)N=C12)c1ccc(Cl)c(Cl)c1 (stereo not drawn)	·	-4.5	2.5	14.6	·	+	+
O=C(CN1c2cccc3cccc(c23)S1(=O)=O)NCc1ccc(F)cc1	·	6.0	-9.5	10.1	·	+	+
O=C(NNC(=O)c1nn(-c2ccc(F)cc2)ccc1=O)Nc1cccc(Cl)c1	-5.1	-15.4	1.9	10.3	3.2	i	·
CCC/C(=C1/c2ccccc2C(=O)N1c1ccccc1)c1ccc2[nH]ccc2c1	·	19.3	-5.3	-5.2	-1.7	+	i
COc1cc(/C=N/NC(=O)c2ccc(CSc3nc4ccccc4[nH]3)cc2)cc(OC)c1OC	-28.6	-3.6	·	-7.0	8.3	+	+
Cn1cc(-c2ccc(Cl)cc2)cc(C#N)c1=O	-2.5	-5.7	-15.7	11.2	·	+	i
COCCn1nnnc1C(c1cc2cc(OC)c(OC)cc2[nH]c1=O)N1CCN(c2ccc(O)cc2)CC1 (stereo not drawn)	-18.3	-1.7	-8.6	-17.8	-4.1	+	i
SMILES	DNA FID counter	Apaf1 inhib	RAD52 inh	UBC13 polyUb	RAD54 branch	Neddylation inh	Neddyl conf
Cc1ccc(-c2nc(N/N=C/c3cccnc3)c3ccccc3n2)cc1	-3.7	19.9	·	-2.8	2.0	i	·
CO[C@H]1CN(C)C(=O)c2ccc(NC(=O)c3cc(C)on3)cc2OC[C@@H](C)NC[C@H]1C	·	·	7.5	·	-1.9	·	·
O=C(Nc1ccc2nsnc2c1)C1CC1	5.4	0.2	-32.2	33.6	5.2	+	+
Cn1c(-c2ccc(Cl)cc2)ccc(C#N)c1=O	2.5	4.4	·	-0.8	·	i	·
C[C@H]1CN([C@@H](C)CO)C(=O)c2cc(NS(=O)(=O)c3cccs3)ccc2O[C@@H]1CN(C)Cc1ccncc1	·	·	-5.4	·	2.2	·	·
Cc1[nH]c2ccccc2c1C(=O)CN1CCN(C/C=C/c2ccccc2)CC1	22.5	6.3	·	4.3	3.6	i	·
Cc1cc2[nH]c3ccccc3c2c(C)n1	11.9	-4.8	-15.1	3.0	·	+	i
COc1ccc(N2CCN(C(=O)c3cccn4c(=O)c5ccccc5nc34)CC2)cc1	0.5	12.2	-18.0	-9.1	·	i	·
CCN1CCc2nc3sc(C(=O)Nc4cccnc4Cl)c(N)c3cc2C1	4.3	29.4	24.2	-48.9	25.0	+	i
Cc1onc(-c2ccccc2)c1C(=O)Nc1ccc2c(C)cc(=O)oc2c1	-10.1	12.7	·	-0.9	-12.2	+	i
C[C@H]1CN([C@@H](C)CO)C(=O)c2cc(NS(=O)(=O)c3ccccc3)ccc2O[C@H]1CN(C)C	·	·	-10.6	·	7.7	·	·
CN1CCN(C(=O)C[C@@H]2C[C@H]3c4cc(NC(=O)Cc5ccncc5)ccc4O[C@H]3[C@@H](CO)O2)CC1	·	·	-1.0	·	5.9	·	·
CCCCN1C(=N)N([C@@H](C)CN2CCC[C@H]2CN2C(N)=NC[C@@H]2Cc2ccccc2)C[C@H]1Cc1ccccc1	·	23.7	21.2	28.0	4.3	i	·
COc1cccc(C(=O)Nc2ccc3c(c2)OC[C@@H](C)N(C(=O)C2CCC2)C[C@@H](C)[C@H](OC)CN(C)C3=O)c1	·	·	15.9	·	4.2	·	·
CO[C@H]1CN(C)C(=O)c2cc(NC(=O)Cc3ccccc3)ccc2OC[C@@H](C)NC[C@H]1C	·	·	1.3	·	-6.8	·	·
CCCNC(=O)N1CCC2(CC1)CN(Cc1ccccc1)[C@@H](CO)c1[nH]c3cc(OC)ccc3c12	·	·	-59.0	·	·	·	·
CCN1CCN(CCCNC(=O)Cn2nc(C)n3nc(-c4ccccc4)cc3c2=O)CC1	16.4	1.7	-3.8	0.3	5.5	i	·
O=C(NCC[C@H]1CC[C@H](NS(=O)(=O)c2ccccc2F)[C@H](CO)O1)c1ccc(F)cc1	·	·	-8.5	·	-5.4	·	·
CNC(=O)COC(=O)c1ccc(-c2nc3ccccc3s2)s1	-2.0	-6.9	-23.0	21.8	-3.1	+	i
Cc1cc(-c2ccc3c(c2)COc2c4ccccc4nn2-3)on1	·	-7.6	·	8.5	3.7	+	i
COc1ccc(S(=O)(=O)Nc2c(NC3CCCCC3)c3ccccc3oc2=O)cc1OC	-41.6	1.5	0.8	7.7	8.1	+	i
